From ChEMBL document CHEMBL1138784, “Rational design, synthesis, and biological evaluation of bis(pyrimido[5,6,1-de]acridines) and bis(pyrazolo[3,4,5-kl]acridine-5-carboxamides) as new anticancer agents” (J Med Chem, 2004)
One block for each molecule: values may come before it.

Tests used:
[1] = Cytotoxicity against human H460M cancer cell line was determined after 144 hr; type: functional, cell-based; conditions: Cancer cell lines
Summary of the method: (§1)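 MTT colorimetric assay. Cells seeded by growth characteristics and preincubated 24 h, then exposed to drug for 1 h or 144 h at 37 °C, 5% CO2. H460M, MKN45 and PC-3 were grown in RPMI 1640 with 10% FCS. HCT116 was grown in D-MEM with 10% FBS and 2 mM glutamine.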

SW-620 [2] = experiment: Percent growth of colon SW-620 cell line was determined at 10e-8 M concentration after 48 hr of exposing; type: functional, Homo sapiens
Summary of the method: (§2)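 NCI sulforhodamine B screen. Cells seeded by growth rate, 24 h drug-free, then 48 h exposure to 10^-8, 10^-6 or 10^-5 M. Protein-stain optical density expressed as percent growth relative to untreated control (100%); negative values indicate cell kill.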

MOLT-4 [3] = experiment: Percent growth of leukemia MOLT-4 cell line was determined at 10e-6 M concentration after 48 h of exposing; type: functional, Homo sapiens; summary of the method: as §2
[4] = Cytotoxicity against human H460M cancer cell line was determined after 1 hr; type: cell-based; conditions: Cancer cell lines; summary of the method: as §1
SNB-19 [5] = experiment: Percent growth of CNS SNB-19 cell line was determined at 10e-8 M concentration after 48 hr of exposing; type: functional, Homo sapiens; summary of the method: as §2
[6] = Cytotoxicity against human HCT116 cancer cell line was determined after 1 hr; type: cell-based; conditions: HCT-116, 1 h; summary of the method: as §1
LoVo [7] = experiment: Cytotoxicity against human LoVo cancer cell line was determined after 144 hr; type: functional, cell-based
Summary of the method: (§3)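 MTT assay on doxorubicin-sensitive LoVo and resistant LoVo/Dx cells, 24 h preincubation, then 1 h or 144 h drug exposure at 37 °C, 5% CO2. IC50 in nM. Resistance index is IC50 on LoVo/Dx divided by IC50 on LoVo.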

LoVo [8] = experiment: Ratio of IC50 against sensitive LoVo cell line and that of doxorubicin resistance LoVo cell line was determined after 1 hr exposure; type: functional, Homo sapiens
Nucleic Acid = experiment: Binding site preference is determined as the ratio of Poly (dA-dT)2 to Poly (dG-dC)2; type: nucleic-acid assay
Summary of the method: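 Ethidium displacement fluorometry at pH 7.0 (10 mM Na2HPO4, 10 mM NaH2PO4, 1 mM EDTA) with 1.26 μM ethidium bromide and 1 μM [poly(dA-dT)]2 or [poly(dG-dC)]2, 20 °C. Ex 546 nm, em 595 nm, drug added serially from a DMSO stock. Preference taken from the [AT]/[GC] ratio of C50 values, counted significant only below 0.7 or above 1.3.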

NCI-H460 [9] = experiment: Percent growth of lung NCI-H460 cell line was determined at 10e-6 M concentration after 48 hr of exposing; type: functional, Homo sapiens; summary of the method: as §2
DU-145 [10] = experiment: Percent growth of prostate DU-145 cell line was determined at 10e-5 M concentration after 48 hr of exposing; type: functional, Homo sapiens
[11] = Percent growth of melanoma LOX IMV1 cell line was determined at 10e-5 M concentration after 48 hr of exposing; type: functional, Homo sapiens; summary of the method: as §2
DU-145 [12] = experiment: Percent growth of prostate DU-145 cell line was determined at 10e-6 M concentration after 48 hr of exposing; type: functional, Homo sapiens
MKN-45 = experiment: Cytotoxicity against human MKN45 cancer cell line was determined after 144 hr; type: functional, cell-based; conditions: MKN-45, 144 h; summary of the method: as §1
[13] = Cytotoxicity against human PC3 cancer cell line was determined after 1 hr; type: cell-based; conditions: Cancer cell lines; summary of the method: as §1
HT-29 = experiment: Cytotoxicity is determined as the concentration required to inhibit the growth of human colon adenocarcinoma (HT-29) cell line; type: functional, cell-based
PC-3 = experiment: Cytotoxicity against human PC3 cancer cell line was determined after 144 hr; type: functional, cell-based; conditions: PC-3, 144 h; summary of the method: as §1
SNB-19 [14] = experiment: Percent growth of CNS SNB-19 cell line was determined at 10e-6 M concentration after 48 hr of exposing; type: functional, Homo sapiens; summary of the method: as §2
HCT-116 = experiment: Cytotoxicity against human HCT116 cancer cell line was determined after 144 hr; type: functional, cell-based; conditions: HCT-116, 144 h; summary of the method: as §1
MCF7 [15] = experiment: Percent growth of breast MCF-7 cell line was determined at 10e-5 M concentration after 48 hr of exposing; type: functional, Homo sapiens
MCF7 [16] = experiment: Percent growth of breast MCF-7 cell line was determined at 10e-8 M concentration after 48 hr of exposing; type: functional, Homo sapiens
[17] = Cytotoxicity against human LoVo cancer cell line was determined after 1 hr; type: cell-based; summary of the method: as §3
MOLT-4 [18] = experiment: Percent growth of leukemia MOLT-4 cell line was determined at 10e-5 M concentration after 48 hr of exposing; type: functional, Homo sapiens; summary of the method: as §2
LoVo [19] = experiment: (§4) Cytotoxicity against doxorubicin resistant LoVo cell line was determined against 1 hour; type: functional, cell-based; conditions: Homo sapiens; summary of the method: as §3
[20] = Cytotoxicity against human MKN45 cancer cell line was determined after 1 hr; type: cell-based; conditions: Cancer cell lines; summary of the method: as §1
[21] = Percent growth of melanoma LOX IMV1 cell line was determined at 10e-8 M concentration after 48 hr of exposing; type: functional, Homo sapiens; summary of the method: as §2
DU-145 [22] = experiment: Percent growth of prostate DU-145 cell line was determined at 10e-8 M concentration after 48 h of exposing; type: functional, Homo sapiens
786-0 [23] = experiment: Percent growth of renal 786-O cell line was determined at 10e-6 M concentration after 48 h of exposing; type: functional, Homo sapiens; summary of the method: as §2
MCF7 [24] = experiment: Percent growth of breast MCF-7 cell line was determined at 10e-6 M concentration after 48 h of exposing; type: functional, Homo sapiens
MOLT-4 [25] = experiment: Percent growth of leukemia MOLT-4 cell line was determined at 10e-8 M concentration after 48 hr of exposing; type: functional, Homo sapiens; summary of the method: as §2
OVCAR-4 [26] = experiment: Percent growth of ovarian OVCAR-4 cell line was determined at 10e-6 M concentration after 48 hr of exposing; type: functional, Homo sapiens; summary of the method: as §2
NCI-H460 [27] = experiment: Percent growth of lung NCI-H460 cell line was determined at 10e-5 M concentration after 48 hr of exposing; type: functional, Homo sapiens; summary of the method: as §2
[28] = Percent growth of melanoma LOX IMV1 cell line was determined at 10e-6 M concentration after 48 hr of exposing; type: functional, Homo sapiens; summary of the method: as §2
786-0 [29] = experiment: Percent growth of renal 786-O cell line was determined at 10e-5 M concentration after 48 hr of exposing; type: functional, Homo sapiens; summary of the method: as §2
SNB-19 [30] = experiment: Percent growth of CNS SNB-19 cell line was determined at 10e-5 M concentration after 48 hr of exposing; type: functional, Homo sapiens; summary of the method: as §2
OVCAR-4 [31] = experiment: Percent growth of ovarian OVCAR-4 cell line was determined at 10e-8 M concentration after 48 hr of exposing; type: functional, Homo sapiens; summary of the method: as §2
SW-620 [32] = experiment: Percent growth of colon SW-620 cell line was determined at 10e-5 M concentration after 48 hr of exposing; type: functional, Homo sapiens; summary of the method: as §2
OVCAR-4 [33] = experiment: Percent growth of ovarian OVCAR-4 cell line was determined at 10e-5 M concentration after 48 hr of exposing; type: functional, Homo sapiens; summary of the method: as §2
786-0 [34] = experiment: Percent growth of renal 786-O cell line was determined at 10e-8 M concentration after 48 h of exposing; type: functional, Homo sapiens; summary of the method: as §2
NCI-H460 [35] = experiment: Percent growth of lung NCI-H460 cell line was determined at 10e-8 M concentration after 48 hr of exposing; type: functional, Homo sapiens; summary of the method: as §2
LoVo [36] = experiment: Cytotoxicity against doxorubicin resistant LoVo cell line was determined against 144 hrs; type: functional, cell-based; conditions: Homo sapiens; summary of the method: as §3
SW-620 [37] = experiment: Percent growth of colon SW-620 cell line was determined at 10e-6 M concentration after 48 hr of exposing; type: functional, Homo sapiens; summary of the method: as §2
[38] = as §4; type: cell-based; conditions: Homo sapiens; summary of the method: as §3

Binding site preference (Nucleic Acid): 2.1
Structure (SMILES): CN(C)CCN1Nc2c3ccccc3nc3c(C(=O)NCCCN(C)CCCNC(=O)c4ccc5c6c(c7ccccc7nc46)NN5CCN(C)C)ccc1c23
IC50 [1]: 4.4 nM
Growth (SW-620 [2]): 37%
Growth (MOLT-4 [3]): 7%
IC50 [4]: 7.2 nM
Growth (SNB-19 [5]): 40%
IC50 [6]: 12 nM
IC50 (LoVo [7]): 1.1 nM
Resistance index (LoVo [8]): 24
Growth (NCI-H460 [9]): -6%
Growth (DU-145 [10]): -40%
Growth [11]: -57%
Growth (DU-145 [12]): -23%
IC50 (MKN-45): 0.6 nM
IC50 [13]: 12 nM
IC50 (HT-29): 3 nM
IC50 (PC-3): 6 nM
Growth (SNB-19 [14]): -7%
IC50 (HCT-116): 19 nM
Growth (MCF7 [15]): -35%
Growth (MCF7 [16]): 18%
IC50 [17]: 150 nM
Growth (MOLT-4 [18]): -27%
IC50 (LoVo [19]): 3600 nM
IC50 [20]: 6.8 nM
Growth [21]: 22%
Growth (DU-145 [22]): 25%
Growth (786-0 [23]): 5%
Growth (MCF7 [24]): 2%
Growth (MOLT-4 [25]): 28%
Growth (OVCAR-4 [26]): -17%
Growth (NCI-H460 [27]): -53%
Growth [28]: 5%
Growth (786-0 [29]): -48%
Growth (SNB-19 [30]): -31%
Growth (OVCAR-4 [31]): 41%
Growth (SW-620 [32]): -45%
Growth (OVCAR-4 [33]): -40%
Growth (786-0 [34]): 30%
Growth (NCI-H460 [35]): 12%
IC50 (LoVo [36]): 400 nM
Growth (SW-620 [37]): 14%

Binding site preference (Nucleic Acid): 2.4
Structure (SMILES): CN(C)CCn1c(=O)c2ccc(NCCCN(C)CCCNc3ccc4c(=O)n(CCN(C)C)c(=O)n5c6ccc([N+](=O)[O-])cc6c(=O)c3c45)c3c(=O)c4cc([N+](=O)[O-])ccc4n(c1=O)c23
IC50 [1]: 0.19 nM
Growth (SW-620 [2]): 42%
Growth (MOLT-4 [3]): -31%
IC50 [4]: 0.93 nM
Growth (SNB-19 [5]): 37%
IC50 [6]: 2.9 nM
IC50 (LoVo [7]): 7.6 nM
Resistance index (LoVo [8]): 9
Growth (NCI-H460 [9]): -36%
Growth (DU-145 [10]): -83%
Growth [11]: -69%
Growth (DU-145 [12]): -13%
IC50 (MKN-45): 0.29 nM
IC50 [13]: 11 nM
IC50 (HT-29): < 0.1 nM
IC50 (PC-3): 4.5 nM
Growth (SNB-19 [14]): -25%
IC50 (HCT-116): 1.1 nM
Growth (MCF7 [15]): -55%
Growth (MCF7 [16]): 21%
IC50 [17]: 42 nM
Growth (MOLT-4 [18]): -50%
IC50 [20]: 1.3 nM
Growth [21]: 16%
Growth (DU-145 [22]): 35%
Growth (786-0 [23]): -4%
Growth (MCF7 [24]): -2%
Growth (MOLT-4 [25]): -2%
Growth (OVCAR-4 [26]): -54%
Growth (NCI-H460 [27]): -60%
Growth [28]: -56%
Growth (786-0 [29]): -63%
Growth (SNB-19 [30]): -66%
Growth (OVCAR-4 [31]): 31%
Growth (SW-620 [32]): -16%
Growth (OVCAR-4 [33]): -65%
Growth (786-0 [34]): 33%
Growth (NCI-H460 [35]): 10%
IC50 (LoVo [36]): 67 nM
Growth (SW-620 [37]): 5%
IC50 [38]: 380 nM
